In ChEMBL document CHEMBL1148816, “Heterotricyclic himbacine analogs as potent, orally active thrombin receptor (protease activated receptor-1) antagonists” (J Med Chem, 2007):
Active and inactive are the calls of the source. The rule behind the calls is not given here.

Experiments:
[1] = target: T1, Proteinase-activated receptor 1 (Homo sapiens, UniProt P25116); assay: (§1) Displacement of [3H]haTRAP from PAR1 in human platelet membrane; assay type: cell membranes
T1 sequence (P25116 whole entry): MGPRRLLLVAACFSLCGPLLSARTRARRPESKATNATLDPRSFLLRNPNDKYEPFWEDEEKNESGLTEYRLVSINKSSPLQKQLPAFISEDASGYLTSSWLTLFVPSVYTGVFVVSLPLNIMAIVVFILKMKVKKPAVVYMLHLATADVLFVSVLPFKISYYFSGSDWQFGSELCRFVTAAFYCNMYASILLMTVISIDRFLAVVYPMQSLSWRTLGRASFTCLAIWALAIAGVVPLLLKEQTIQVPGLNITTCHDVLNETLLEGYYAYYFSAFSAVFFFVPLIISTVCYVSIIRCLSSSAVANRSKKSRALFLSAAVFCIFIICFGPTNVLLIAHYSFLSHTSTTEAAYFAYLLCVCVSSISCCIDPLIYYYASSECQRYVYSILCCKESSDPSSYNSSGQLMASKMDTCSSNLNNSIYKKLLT
Outline: (§2)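 Membranes from human platelets as the PAR-1 source, with tritiated high-affinity thrombin receptor activating peptide ([3H]haTRAP) as radioligand; IC50 reported ± SEM, n = 2.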

[2] = AUC (0 to 6 hrs) in rat at 10 mg/kg, po; assay type: ADME, organism-based; set-up: time < 6 hr, dose 10 mg/kg, route oral; settings: plasma
Outline: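 Rats given a single 10 mg/kg oral dose in 0.4% methylcellulose; plasma levels followed for 6 h and exposure reported as AUC from 0 to 6 h in ng·hr/mL.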

[3] = tested on: Cynomolgus monkey; assay: Ex vivo inhibition of haTRAP-induced platelet aggregation in cynomolgus monkey at 3 mg/kg, po after 6 hrs; assay type: functional; settings: Macaca fascicularis
Outline: (§3)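 Conscious, chaired cynomolgus monkeys dosed orally at 3 mg/kg in 20% PEG-HPBCD; blood drawn at 1 h intervals to 6 h, then at 24 h; haTRAP added ex vivo as agonist; aggregation read in a whole blood aggregometer, reported as percent reduction.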

[4] = tested on: Cynomolgus monkey; assay: Ex vivo inhibition of haTRAP-induced platelet aggregation in cynomolgus monkey at 3 mg/kg, po 24 hrs; assay type: functional; settings: Macaca fascicularis; outline: as §3
[5] = tested on: Cynomolgus monkey; assay: Inhibition of haTRAP-induced platelet aggregation in cynomolgus monkey at 1 mg/kg, po up to 6 hrs; assay type: functional, organism-based; set-up: dose 1 mg/kg; settings: Macaca fascicularis
Outline: (§4)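 Cynomolgus monkeys dosed orally at 1 mg/kg and kept conscious in chairs; blood sampled hourly up to 6 h and again at 24 h; haTRAP added to the samples to trigger aggregation, measured by whole blood aggregometry.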

[6] = tested on: Cynomolgus monkey; assay: Inhibition of haTRAP-induced platelet aggregation in cynomolgus monkey at 1 mg/kg, po after 24 hrs; assay type: functional; settings: Macaca fascicularis; outline: as §4
[7] = Bioavailability in cynomolgus monkey at 3 mg/kg, po; assay type: ADME, organism-based, Macaca fascicularis; settings: in vivo
[8] = Cmax in po dosed cynomolgus monkey; assay type: ADME, organism-based, Macaca fascicularis; set-up: route oral; settings: in vivo
[9] = Half life in iv dosed cynomolgus monkey; assay type: ADME, organism-based, Macaca fascicularis; settings: in vivo
[10] = Tmax in cynomolgus monkey; assay type: ADME, organism-based, Macaca fascicularis; settings: in vivo
[11] = species: Mus musculus; assay: Effect on liver weight in mouse; assay type: functional, organism-based
Outline: (§5)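 Mouse P450 enzyme induction model run for 8 days at doses up to 100 mg/kg; end points were liver weight, liver-to-body weight ratio and spectral CYP450.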

[12] = species: Mus musculus; assay: Effect on liver to body weight ratio in mouse; assay type: functional, organism-based; outline: as §5
[13] = target: T2, Proteinase-activated receptor 1 (Homo sapiens) (UniProt P25116); assay: as §1; assay type: cell membranes; outline: as §2
T2 sequence (whole entry): T1 sequence (P25116 whole entry)

[14] = Bioavailability in cynomolgus monkey at 1 mg/kg, iv and 1.5 mg/kg, po; assay type: ADME, organism-based, Macaca fascicularis; settings: in vivo
[15] = Half life in cynomolgus monkey at 1 mg/kg, iv and 1.5 mg/kg, po; assay type: ADME, organism-based, Macaca fascicularis; settings: in vivo
[16] = AUC (0 to 24 hrs) in cynomolgus monkey at 1 mg/kg, iv and 1.5 mg/kg, po; assay type: ADME, organism-based, Macaca fascicularis; settings: plasma
[17] = Cmax in cynomolgus monkey at 1 mg/kg, iv and 1.5 mg/kg, po; assay type: ADME, organism-based, Macaca fascicularis; settings: in vivo
[18] = Tmax in cynomolgus monkey at 1 mg/kg, iv and 1.5 mg/kg, po; assay type: ADME, organism-based, Macaca fascicularis; settings: in vivo

IC50 [1] [µM]	AUC(0-t) at 6 h [2] [µg·h/mL]	Compound	other results
0.08	–	C[C@H]1OC(=O)[C@@H]2C[C@@H]3C[S+]([O-])CC[C@H]3[C@H](/C=C/c3ccc(-c4cccc(C(F)(F)F)c4)cn3)[C@H]12 (stereo in doubt)	–
0.008	6.01	C[C@H]1OC(=O)[C@@H]2C[C@@H]3CN(C(=O)C4CC4)CC[C@H]3[C@H](/C=C/c3ccc(-c4ccccc4F)cn3)[C@H]12	inhibition in vivo at 3 mg/kg [3]: 45%; inhibition in vivo at 3 mg/kg [4]: 39%
0.0375	–	C[C@H]1OC(=O)[C@@H]2C[C@@H]3CN(C(=O)C4CC4)CC[C@H]3[C@H](/C=C/c3ccc(-c4cccc(C(F)(F)F)c4)cn3)[C@H]12	–
0.021	–	C[C@H]1OC(=O)[C@@H]2C[C@@H]3COCC[C@H]3[C@H](/C=C/c3ccc(-c4cccc(Cl)c4Cl)cn3)[C@H]12	–
0.762	–	C[C@H]1OC(=O)[C@@H]2C[C@@H]3CN(C)CC[C@H]3[C@H](/C=C/c3ccc(-c4cccc(C(F)(F)F)c4)cn3)[C@H]12	–
0.153	–	CCOC(=O)N1CCC[C@H]2[C@H](/C=C/c3ccc(-c4ccccc4F)cn3)[C@@H]3[C@@H](C)OC(=O)[C@@H]3C[C@@H]21	–
0.025	–	C[C@H]1OC(=O)[C@@H]2C[C@@H]3CN(C(=O)OCc4ccccc4)CC[C@H]3[C@H](/C=C/c3ccc(-c4cccc(C(F)(F)F)c4)cn3)[C@H]12	–
0.224	–	CCOC(=O)N1CCC[C@H]2[C@H](/C=C/c3ccc(-c4cccc(F)c4)cn3)[C@@H]3[C@@H](C)OC(=O)[C@@H]3C[C@@H]21	–
0.0155	4.37	C[C@H]1OC(=O)[C@@H]2C[C@@H]3CN(C(=O)C4CC4)CC[C@H]3[C@H](/C=C/c3ccc(-c4cccc(F)c4)cn3)[C@H]12	inhibition in vivo at 3 mg/kg [3]: 100%; inhibition in vivo at 3 mg/kg [4]: 72%
1.1	–	C[C@H]1OC(=O)[C@@H]2C[C@@H]3CN(C(N)=O)CC[C@H]3[C@H](/C=C/c3ccc(-c4cccc(F)c4)cn3)[C@H]12	–
0.0335	–	CCOC(=O)N1CC[C@@H]2[C@H](C[C@H]3C(=O)O[C@H](C)[C@H]3[C@H]2/C=C/c2ccc(-c3ccccn3)cn2)C1	inhibition in vivo at 3 mg/kg [3]: 67%; inhibition in vivo at 3 mg/kg [4]: 29%
0.295	–	CCOC(=O)N1CCC[C@H]2[C@H](/C=C/c3ccc(-c4cccc(C#N)c4)cn3)[C@@H]3[C@@H](C)OC(=O)[C@@H]3C[C@@H]21	–
0.101	–	CCCS(=O)(=O)N1CC[C@@H]2[C@H](C[C@H]3C(=O)O[C@H](C)[C@H]3[C@H]2/C=C/c2ccc(-c3cccc(F)c3)cn2)C1	–
0.375	–	C[C@H]1OC(=O)[C@@H]2C[C@@H]3C[S+]([O-])CC[C@H]3[C@H](/C=C/c3ccc(-c4cccc(C(F)(F)F)c4)cn3)[C@H]12 (single isomer, unassigned; isomer 2)	–
0.015	5.35	C[C@H]1OC(=O)[C@@H]2C[C@@H]3CN(S(C)(=O)=O)CC[C@H]3[C@H](/C=C/c3ccc(-c4cccc(F)c4)cn3)[C@H]12	inhibition in vivo at 3 mg/kg [3]: 54%; inhibition in vivo at 3 mg/kg [4]: 50%
0.55	–	CC(=O)N1CC[C@@H]2[C@H](C[C@H]3C(=O)O[C@H](C)[C@H]3[C@H]2/C=C/c2ccc(-c3cccc(C(F)(F)F)c3)cn2)C1	–
0.026	0.85	C[C@H]1OC(=O)[C@@H]2C[C@@H]3COCC[C@H]3[C@H](/C=C/c3ccc(-c4cccc(F)c4)cn3)[C@H]12	Activity [5]: Active; inhibition in vivo at 1 mg/kg [6]: 80%

IC50 [1] [µM]	AUC(0-t) at 6 h [2] [µg·h/mL]	Compound	other results
0.0185	2.05	CCNC(=O)N1CC[C@@H]2[C@H](C[C@H]3C(=O)O[C@H](C)[C@H]3[C@H]2/C=C/c2ccc(-c3cccc(F)c3)cn2)C1	inhibition in vivo at 3 mg/kg [3]: 47%; inhibition in vivo at 3 mg/kg [4]: 34%
0.0105	2.22	CCOC(=O)N1CC[C@@H]2[C@H](C[C@H]3C(=O)O[C@H](C)[C@H]3[C@H]2/C=C/c2ccc(-c3cccc(F)c3)cn2)C1	Ki [1]: 0.0045 µM; inhibition in vivo at 3 mg/kg [3]: 100%; bioavailability [7]: 62%; Cmax [8]: 0.99 µM; half-life [9]: 6.2 h; Tmax [10]: 0.7 h; Activity [11]: inactive; Activity [12]: inactive; inhibition in vivo at 3 mg/kg [4]: 70%
0.113	–	CC(C)C(=O)N1CC[C@@H]2[C@H](C[C@H]3C(=O)O[C@H](C)[C@H]3[C@H]2/C=C/c2ccc(-c3cccc(C(F)(F)F)c3)cn2)C1	–
–	–	CCOC(=O)N1CCC[C@H]2[C@H](/C=C/c3ccc(-c4cccnc4)cn3)[C@@H]3[C@@H](C)OC(=O)[C@@H]3C[C@@H]21	Activity [13]: inactive
0.022	–	C[C@H]1OC(=O)[C@@H]2C[C@@H]3CSCC[C@H]3[C@H](/C=C/c3ccc(-c4cccc(C(F)(F)F)c4)cn3)[C@H]12	–
0.017	0.545	C[C@H]1OC(=O)[C@@H]2C[C@@H]3COCC[C@H]3[C@H](/C=C/c3ccc(-c4cccc(C(F)(F)F)c4)cn3)[C@H]12	–
0.013	–	C[C@H]1OC(=O)[C@@H]2C[C@@H]3COCC[C@H]3[C@H](/C=C/c3ccc(-c4ccccc4Cl)cn3)[C@H]12	–
0.6	–	C[C@H]1OC(=O)[C@@H]2C[C@@H]3CNCC[C@H]3[C@H](/C=C/c3ccc(-c4cccc(C(F)(F)F)c4)cn3)[C@H]12	–
0.025	1.05	C[C@H]1OC(=O)[C@@H]2C[C@@H]3COCC[C@H]3[C@H](/C=C/c3ccc(-c4ccccc4F)cn3)[C@H]12	Activity [5]: Active; inhibition in vivo at 1 mg/kg [6]: 55%; bioavailability [14]: 71%; half-life [15]: 8.6 h; AUC(0-t) [16]: 3.7 µg·h/mL; Cmax [17]: 0.61 µg/mL; Tmax [18]: 1.7 h
0.6	–	CCOC(=O)N1CCC[C@H]2[C@H](/C=C/c3ccc(-c4ccccc4C)cn3)[C@@H]3[C@@H](C)OC(=O)[C@@H]3C[C@@H]21	–
0.2	–	C[C@H]1OC(=O)[C@@H]2C[C@@H]3CS(=O)(=O)CC[C@H]3[C@H](/C=C/c3ccc(-c4cccc(C(F)(F)F)c4)cn3)[C@H]12	–
0.0165	0.088	COCCOC(=O)N1CC[C@@H]2[C@H](C[C@H]3C(=O)O[C@H](C)[C@H]3[C@H]2/C=C/c2ccc(-c3cccc(F)c3)cn2)C1	–
0.026	1.19	C[C@H]1OC(=O)[C@@H]2C[C@@H]3COCC[C@H]3[C@H](/C=C/c3ccc(-c4cccc(F)c4F)cn3)[C@H]12	–
0.011	–	CCOC(=O)N1CC[C@@H]2[C@H](C[C@H]3C(=O)O[C@H](C)[C@H]3[C@H]2/C=C/c2ccc(-c3cccc(C(F)(F)F)c3)cn2)C1	–
0.008	3.78	CCOC(=O)N1CC[C@@H]2[C@H](C[C@H]3C(=O)O[C@H](C)[C@H]3[C@H]2/C=C/c2ccc(-c3ccccc3F)cn2)C1	inhibition in vivo at 3 mg/kg [3]: 55%; inhibition in vivo at 3 mg/kg [4]: 55%
0.019	–	C[C@H]1OC(=O)[C@@H]2C[C@@H]3COCC[C@H]3[C@H](/C=C/c3ccc(-c4cccc(Cl)c4)cn3)[C@H]12	–
